Measurements published in paper PMC2828495 (Bioorganic & medicinal chemistry, 2010).

What was measured:
EcN68 SecA = EcN68 SecA (Escherichia coli, UniProt P10408); test: EcN68 SecA ATPase inhibition; format: biochemical, E. coli
leaky mutant NR698 = test: Antimicrobial test; format: cell-based, E. coli; details: Figure 8
Outline: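 E. coli NR698 (MC4100 imp4213), a strain with increased outer-membrane permeability. Log-phase cells at OD600 ~0.5 to 1.0 were diluted to OD600 0.05 and test compound (dissolved in DMSO) was added. Cultures containing 5% DMSO final were shaken at 37 °C, 1050 rpm, for 10 to 12 h. MIC was then determined.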

[1] = tested on: wild type E. coli strain MC4100; test: Antimicrobial test; format: cell-based; details: Figure 8
EcSecA = EcSecA (Escherichia coli, UniProt P10408); test: Whole EcSecA ATPase inhibition; format: biochemical, E. coli
Outline: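 Full-length E. coli SecA was over-expressed from pT7-SecA and purified. Each reaction held 5 µg SecA, 2 mM ATP, 50 mM Tris-HCl pH 7.6, 20 mM KCl, 20 mM NH4Cl, 1 mM DTT, 2 mM Mg(OAc)2 and 10% DMSO, run at 40 °C for 40 min. Malachite green, then 34% citric acid, was added; after 40 min at room temperature A660 gave Pi. Activity was expressed as % of no-compound control, at least in triplicate, with IC50 from inhibition curves.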

[2] = Solubility observation in the inhibition assay; format: physicochemical; details: when approaching 100 µM

Chain of EcN68 SecA (P10408 1-610): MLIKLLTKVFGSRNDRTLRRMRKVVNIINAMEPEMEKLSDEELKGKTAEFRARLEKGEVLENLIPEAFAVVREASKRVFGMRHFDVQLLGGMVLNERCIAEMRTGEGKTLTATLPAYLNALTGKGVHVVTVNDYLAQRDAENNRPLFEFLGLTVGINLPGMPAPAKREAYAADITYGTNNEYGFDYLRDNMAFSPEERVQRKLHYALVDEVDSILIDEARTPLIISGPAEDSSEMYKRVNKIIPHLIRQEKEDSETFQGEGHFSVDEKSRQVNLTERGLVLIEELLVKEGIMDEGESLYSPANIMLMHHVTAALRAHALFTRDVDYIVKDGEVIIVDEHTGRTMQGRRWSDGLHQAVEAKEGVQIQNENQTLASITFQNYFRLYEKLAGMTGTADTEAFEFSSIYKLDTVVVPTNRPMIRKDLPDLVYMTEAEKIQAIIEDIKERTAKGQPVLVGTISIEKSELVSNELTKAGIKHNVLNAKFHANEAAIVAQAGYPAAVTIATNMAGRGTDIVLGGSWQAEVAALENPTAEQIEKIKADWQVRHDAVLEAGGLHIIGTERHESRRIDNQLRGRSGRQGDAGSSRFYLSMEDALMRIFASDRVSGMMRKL
Chain of EcSecA (P10408 whole entry): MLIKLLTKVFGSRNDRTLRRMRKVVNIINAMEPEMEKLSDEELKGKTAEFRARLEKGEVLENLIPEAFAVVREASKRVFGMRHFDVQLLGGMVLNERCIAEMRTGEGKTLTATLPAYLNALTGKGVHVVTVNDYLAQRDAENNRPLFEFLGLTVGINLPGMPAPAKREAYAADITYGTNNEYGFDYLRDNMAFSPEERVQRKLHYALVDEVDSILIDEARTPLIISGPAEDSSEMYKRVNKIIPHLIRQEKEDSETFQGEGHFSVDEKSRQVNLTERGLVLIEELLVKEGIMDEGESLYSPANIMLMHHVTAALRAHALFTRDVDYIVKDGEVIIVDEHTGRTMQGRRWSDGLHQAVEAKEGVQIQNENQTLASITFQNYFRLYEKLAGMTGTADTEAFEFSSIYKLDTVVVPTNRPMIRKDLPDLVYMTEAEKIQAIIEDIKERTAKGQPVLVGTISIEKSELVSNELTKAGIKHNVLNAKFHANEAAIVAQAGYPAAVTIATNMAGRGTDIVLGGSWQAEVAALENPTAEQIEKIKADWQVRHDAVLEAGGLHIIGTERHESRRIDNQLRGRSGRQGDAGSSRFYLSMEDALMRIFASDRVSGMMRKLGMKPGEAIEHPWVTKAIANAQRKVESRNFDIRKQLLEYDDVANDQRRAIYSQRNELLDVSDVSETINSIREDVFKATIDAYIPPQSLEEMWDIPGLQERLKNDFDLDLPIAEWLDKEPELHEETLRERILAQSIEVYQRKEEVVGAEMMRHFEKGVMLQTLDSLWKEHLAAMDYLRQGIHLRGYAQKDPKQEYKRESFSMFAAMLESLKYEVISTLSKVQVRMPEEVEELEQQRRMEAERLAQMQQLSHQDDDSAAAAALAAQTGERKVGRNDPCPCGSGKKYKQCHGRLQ

SMILES	fold more potent than the hit compound(s) (EcN68 SecA) [fold]	IC50 (EcN68 SecA) [µM]	antimicrobial activity (MIC) against NR698 (leaky mutant NR698)	antimicrobial activity (MIC) against MC4100 [1]	IC50 (EcSecA) [µM]	solubility [2]
N#Cc1c(-c2ccc(Br)cc2)nc(SCc2ccc(CSC3=NC(=O)C(C#N)C(c4ccc(Br)cc4)=N3)cc2)[nH]c1=O (stereo not drawn) [16g, 2,2'-(α,α’-Xylene)bis(sulfanediyl)bis-(6-(4-bromophenyl)-5-cyano-4-oxopyrimidine)]	50	–	–	–	–	–
N#Cc1c(-c2ccc(-c3ccccc3)cc2)nc(SCc2ccc(CSC3=NC(=O)C(C#N)C(c4ccc(-c5ccccc5)cc4)=N3)cc2)[nH]c1=O (stereo not drawn) [16h, 2,2'-(α,α’-Xylene)bis(sulfanediyl)bis-(6-(biphenyl-4-yl)-5-cyano-4-oxopyrimidine)]	50	2	did not exhibit significantly antimicrobial activities	neither 17h nor 16h exhibited inhibition effects	–	–
N#Cc1c(-c2ccc(-c3ccccc3)cc2)nc(SCc2ccccc2)[nH]c1=O [17h, S-Benzyl-5-cyano-6-(biphenyl-4-yl)-2-thiouracil]	–	–	most potent inhibition effects	neither 17h nor 16h exhibited inhibition effects	60	–
Cc1onc(-c2c(F)cccc2Cl)c1C(=O)Nc1ccc(Sc2ccccc2)nc1Sc1ccccc1 [compound 1]	–	–	–	–	–	started having solubility problems when approaching 100 µM
